# Compounds with a hit are over-represented: about 2.1% of the library has one in this group of screens.
# CRFBP-R2 agonist – CRF-BP/CRF-R2 complex agonism. HEK293 CRF-R2/CRF-BP, calcium dye fluorescence (FLIPR); percent of saturating CRF peptide response. activation, % at 13.2 µM. 0.46% of 350,000 active. AID 588473;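 active = activation of at least 50%, plus an integration ratio under a set limit after plate pattern correction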;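 note: plate controls were neutral control wells without compound for no effect and CRF at EC100 for full effect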
# IMP-1 inhibitor – inhibitors of Pseudomonas aeruginosa IMP-1 metallo-beta-lactamase | AID 1556 | 0.45% of 290,000 active | purified IMP-1, nitrocefin hydrolysis, epi-absorbance fluorescence | inhibition, % at 5.6 µM;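 active = inhibition above the mean plus 3 SD of all compounds in the same screening run, cut at about 4.5% in these data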;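 note: 0% = IMP-1 with DMSO and 100% = DMSO wells lacking enzyme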
#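 System – purified recombinant IMP-1 beta-lactamase · Input – IMP-1 dispensed at 0.2 nM · Timing – 15 min preincubation plus 25 min reaction at 25 °C · Signal – Epi-absorbance fluorescence, 480 nm excitation, 530 nm emission · Measure – percent IMP-1 inhibition derived from blank-referenced optical density · Controls – Enzyme-plus-DMSO low control, enzyme-free DMSO high control · Replication – singlicate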
# TRPML3 ag – activates the human TRPML3 channel; 0.29% of 220,000 active; HEK293 TRPML3-YFP, Fluo-8 calcium fluorescence; 100% = the carbachol control signal; Q8TDD5; activation, % at 3 µM;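 active = activation above its plate's cutoff, the mean activation of the plate's test wells plus 3 SD, cut at about 12% in these data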;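 note: 0% = DMSO only wells and 100% = carbachol wells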
# Target sequence (Q8TDD5 whole entry, looked up): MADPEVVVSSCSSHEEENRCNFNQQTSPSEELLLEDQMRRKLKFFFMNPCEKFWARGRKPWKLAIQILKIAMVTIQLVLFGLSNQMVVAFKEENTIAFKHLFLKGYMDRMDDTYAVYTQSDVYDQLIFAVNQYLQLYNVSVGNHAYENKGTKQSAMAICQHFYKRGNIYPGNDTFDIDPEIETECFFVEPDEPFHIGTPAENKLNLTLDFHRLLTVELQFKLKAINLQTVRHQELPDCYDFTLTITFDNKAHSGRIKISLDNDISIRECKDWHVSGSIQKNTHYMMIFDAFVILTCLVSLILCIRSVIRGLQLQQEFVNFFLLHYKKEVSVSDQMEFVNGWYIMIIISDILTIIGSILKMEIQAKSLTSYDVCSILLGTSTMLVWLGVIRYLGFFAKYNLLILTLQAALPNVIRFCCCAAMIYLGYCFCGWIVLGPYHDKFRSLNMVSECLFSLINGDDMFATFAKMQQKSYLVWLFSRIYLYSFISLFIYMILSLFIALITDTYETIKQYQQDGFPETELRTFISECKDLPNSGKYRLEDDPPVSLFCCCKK
#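 system = HEK293 cells stably carrying human TRPML3-YFP | doses = one concentration, 3 µM nominal, 0.3% DMSO | timing = dye loading 1 h 37 °C then 30 min ambient, 125 s read | detection = Fluo-8 calcium dye fluorescence, ex 470-495, em 515-575 nm | benchmarks = high control carbachol 87 µM, low control DMSO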
# CRFR2-BP antag – antagonists of CRF-binding protein/CRF-R2 receptor complex | HEK293 CRF-R2/CRF-BP, CRF-induced calcium fluorescence | inhibition, % at 11.8 µM | 0.59% of 350,000 active | AID 588475;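 active = inhibition of the ligand-induced calcium signal above about 50% at the single tested concentration, limit read from the data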
# VIM-2 inh – blocks Pseudomonas aeruginosa VIM-2 metallo-beta-lactamase; purified VIM-2, nitrocefin hydrolysis, epi-absorbance fluorescence; inhibition, % at 5.6 µM; 0.89% of 290,000 active; AID 1527;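 active = inhibition above the mean of all tested compounds plus 3 SD, cutoff set per screening run, cut at about 7.5% in these data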;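 note: red hydrolysis product quenches plate fluorescence so inhibitors raise well fluorescence; 0% = enzyme with DMSO and 100% = DMSO without enzyme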
# zfTRPN1 agonist – zebrafish TRPN1 (NompC) channel agonism; HEK293 zebrafish TRPN1-YFP, Fluo-8 calcium fluorescence; 100% = response to 87 µM carbachol; 0.18% of 220,000 active; activation, % at 3 µM; AID 1424;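 active = activation above its plate's cutoff, the mean activation of test wells on that plate plus 3 SD, cut at about 19% in these data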;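 note: 0% = DMSO alone and 100% = 87 µM carbachol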
#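 Material: zebrafish TRPN1-YFP in HEK293 cells. Doses: one dose of 3 µM, 0.3% DMSO. Incubation: dye 1 h 37 °C plus 30 min RT. Measured by: intracellular calcium fluorescence with Fluo-8.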
# Starred values were filed as active, the others as inactive; / = no result given.
SMILES,CRFBP-R2 agonist,IMP-1 inhibitor,TRPML3 ag,CRFR2-BP antag,VIM-2 inh,zfTRPN1 agonist
CCCCOc1ccc(/C=C(\C#N)C(=O)NC2CC2)cc1,-5,/,/,-6,/,/
CN(C#N)c1nc(Cl)nc(Nc2cccc(Cl)c2)n1,0,-5,1,8,9.4*,0
Cc1ccc(-c2csc(NC(=O)c3cccc(C)c3)c2C(=O)O)cc1,0,/,/,28,/,/
CC1(C)CC(NC(=O)c2ccc(-c3ccc([N+](=O)[O-])cc3)o2)CC(C)(C)N1,3,-3,/,7,-2,/
O=C(N/N=C\C=C\c1ccc(Br)cc1)c1ccc2c(c1)OCO2,0,25*,/,3,0,/
COC(=O)CC(NC(=O)c1ccc(C)cc1)c1ccc2c(c1)OCO2 (centres undefined),-7,-1,0,107*,-3,0
COc1cc(Nc2c3c(nc4ccccc24)CCC3)cc(OC)c1OC,-1,-2,/,14,2,/
CC1=CC(C)(C)NC(=S)N1CCO,1,/,/,-18,/,/
CN(C)CCNC(=O)C(=O)c1c(-c2ccccc2)cc2ccccn12,-3,-2,-1,65*,-1,-1
CCN(CC(=O)NCc1cccs1)C(=O)Cc1ccc(C)c(C)c1,0,/,/,-1,/,/
CCc1cccc2cc3c(N)c(C(=O)Nc4ccc(S(=O)(=O)N5CCCC5)cc4)sc3nc12,63*,0,2,-151,-2,2
CC(=O)N1CCC2(CC1)C(C#N)=C(N)Oc1n[nH]c(CSc3ccc(C)cc3)c12,0,-5,0,-16,-1,0
COc1ccc(N(CC(=O)NCC2CCCO2)C(=O)CCC(=O)Nc2cc(C)on2)cc1OC (centres undefined),-1,-3,/,10,-2,/
Cc1ccc(CN(C)C(=O)CCc2c[nH]c3ccccc23)o1,-2,-1,/,57*,-2,/
Cc1ccc(Nc2cc(C)nc(-c3ccccc3O)n2)cc1,0,-6,0,-19,-8,-1
CCN1/C(=C/c2ccc3cc(C)ccc3[n+]2CC)Sc2ccc3sccc3c21,43,/,/,-34,/,/
CCCS(=O)(=O)Nc1cccc(-c2ccc3nnc(C)n3n2)c1,1,-3,0,-19,1,0
COc1cccc(NC(=S)N(C)C2CCN(C)CC2)c1,9,-1,/,-3,-2,/
CC1=C(c2ccccc2)C(=S)NC(C)(C)C1,-1,-4,1,-4,-1,2
CC1CCN(S(=O)(=O)c2cccc(S(=O)(=O)N3CCOCC3)c2)CC1,-1,5.4*,3,-3,-2,2
Cc1onc(-c2c(F)cccc2Cl)c1C(=O)OCC(=O)N(C)c1ccccc1,25,/,/,-29,/,/
COc1ccc(N2C(=O)CSC2c2ccc([N+](=O)[O-])cc2)cc1 (centres undefined),6,1,/,83*,2,/
COc1ccc2[nH]c3c(c2c1)CCN1C(=O)C(CC(=O)NCc2cccc(C(F)(F)F)c2)C[C@H](C(=O)N(C(C)C)C(C)C)[C@@]31C (some centres undefined),-6,/,/,-16,/,/
CCOC(=O)/C(C#N)=C(C)/C=C1\Sc2ccccc2N1CC,122*,-3,0,-156,-3,2
Cn1c2c(c(=O)n(C)c1=O)C(C(F)(F)F)(C(F)(F)F)N=C(c1ccc(Cl)cc1)N2,83*,-2,20*,30,0,29*
SMILES,CRFBP-R2 agonist,IMP-1 inhibitor,TRPML3 ag,CRFR2-BP antag,VIM-2 inh,zfTRPN1 agonist
CCCN1CCN(CCCNC(=O)c2ccc3c(Cl)c4c(nc3c2)CCCC4)CC1,-1,-3,/,-3,8.4*,/
CCOC1=C/C(=C/c2c(N)n3nc(CC(=O)N4CCCCC4)sc3nc2=O)C=CC1=O,57*,-4,/,-68,2,/
COc1ccc(C(=O)N/N=C\c2coc3ccccc3c2=O)cc1,2,-2,0,-6,-4,1
COc1ccc2sc(-c3ccc(N(C)C)cc3)c(C#Cc3cncn3C)c2c1,3,/,/,-2,/,/
CCCCCCc1cc2cc(-c3nnc(-c4ccccc4OC)o3)c(=O)oc2cc1O,230*,-3,3,-302,-2,3
Cn1c(C(=O)N2CCCC2)cc2c(=O)n(C)c3ccccc3c21,-1,-3,0,19,5,1
CSCCC(NC(=O)c1ccco1)C(=O)NC1CCC(C)CC1 (centres undefined),-2,/,/,7,/,/
COc1ccc(-c2cc(C(F)(F)F)nc(N3CCCCCC3)n2)cc1,15,-3,1,-55,-2,1
COc1ccc(-c2cc(=O)oc3cc(O)ccc23)cc1,-1,-1,/,12,8.6*,/
O=c1oc2c(CN3CCN(CCO)CC3)c(O)ccc2cc1-c1ccccn1,71*,1,1,-15,2,1
Cc1ccccc1C1(O)c2ccccc2-c2ccccc21,0,/,/,14,/,/
Cc1onc(-c2ccccc2Cl)c1C(=O)NCc1ccc(N2CCCC2=O)cc1,11,-3,0,57*,-3,2
Cc1ccc(S(=O)(=O)N2CC3CCC2C3)cc1 (centres undefined),7,-3,2,2,-4,0
O=C(CC12CC3CC(CC(C3)C1)C2)Nc1ccccc1N1CCOCC1,3,-3,0,-48,-1,-1
Cc1ccc(OCC(=O)Nc2ccc([N+](=O)[O-])cn2)cc1C,6,-1,0,51*,-6,0
COc1ccccc1N(Cc1ccccc1)S(=O)(=O)c1cccc(C(=O)Nc2cccc(C)n2)c1,3,-3,/,7,-3,/
Cc1cc(Cl)c2oc(C(=O)N3CCN(c4ccncc4)CC3)c(C)c2c1,1,-4,/,-2,7.8*,/
O=C(Cn1cc(C(F)(F)F)ccc1=O)N1CCc2ccccc21,1,/,/,8,/,/
CCN(CC)CCCN(Cc1cc2cc(OC)c(OC)cc2[nH]c1=O)C(=O)Nc1ccccc1,-1,-2,1,-1,7.9*,2
COc1ccc(OCc2nc(N)nc(Nc3ccccc3OC)n2)cc1,0,5.4*,-1,5,-1,-2
Cc1cc(NC(=O)c2cccnc2)ccc1Br,1,-1,/,1,-1,/
COc1ccc(-c2nc(N)c(C#N)c(-c3cccnc3)c2C)cc1,-2,-4,0,-5,-1,-1

# From PubChem BioAssay
